This is an account of results in ChEMBL document CHEMBL1134792, “Antimitotic antitumor agents: synthesis, structure-activity relationships, and biological characterization of N-aryl-N'-(2-chloroethyl)ureas as new selective alkylating agents” (J Med Chem, 2001).

The test system of assay [1] is CHO. Description: Dose required to inhibit cell growth was determined against CHO cell line. In kind it is functional, cell-based. The settings on record: Cricetulus griseus. The method in brief:
(§1)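 Alamar Blue growth assay. (1–5) × 10^3 cells per well preincubated 24 h, then exposed to increasing drug concentrations for 72 h at 37 °C. Medium replaced with PBS containing 20% Alamar Blue, fluorescence read at 485/590 nm. IC50 is the dose inhibiting growth by 50%.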

A short description of assay [2]: Alkylating activity by using 4-(4-nitrobenzyl)-pyridine(NBP) colorimetric assay. The method in brief: (§2)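 NBP colorimetric assay. Drug at 400 nmol/mL in ethanol was mixed with 10% NBP in ethanol and 50 mM sodium acetate pH 4.3, then heated at 80 °C for 60, 90, 120 or 150 min. Samples were chilled and basified with KOH/ethanol, and A570 was read against a drug-free blank. The alkylation rate (A570/min) is the slope of a linear regression of absorbance vs time. Mean ± SD of ≥3 independent experiments.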

In another assay the test system is P388. Description: Dose required to inhibit cell growth was determined against P388D1 cell line of murine lymphocytotic leukemia. Particulars: Mus musculus. In kind it is functional, cell-based. The method in brief:
as §1

For the next assay, the system named is L1210. Description: Dose required to inhibit cell growth was determined against L1210 cell line of murine lymphocytotic leukemia. Particulars: Mus musculus. In kind it is functional, cell-based. In a few lines:
as §1

The subject of assay [3] is HT-29. Description: Dose required to inhibit cell growth was determined against HT-29 cell line of human adenocarcinoma. In kind it is functional, cell-based. In a few lines:
as §1

For assay [4], the system named is MDA-MB-231. Description: DNA damages caused in MDA-MB-231 cells after 2 hr compound exposure to 400 uM concentration. In kind it is functional, Homo sapiens. The method in brief:
(§3)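 Growing MDA-MB-231 cells held 2 h at 37 °C in medium with or without 400 μM compound. Cells washed in cold PBS and lysed in Tris/SDS/EDTA/deferoxamine/proteinase K buffer. DNA isolated by salting out, then 3'-end labeled by T4 DNA polymerase nucleotide exchange. Incorporated radioactivity measured by dot filtration, expressed as dCps exchanged/ng DNA. Means ± SD, ≥3 determinations.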

Assay [5] is described as follows: Glutathione activity was measured after incubation with a conc. of 500 uM. In a few lines:
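Cell-free thiol assay. GSH 500 µM with 1 mM EDTA and 500 µM drug (from 2% ethanol solution) in 0.1 M phosphate buffer pH 7.4, 60 min at room temperature. DTNB (0.133 mM) was then added and A412 read. Reported as % of no-drug control, in triplicate.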

The test system of assay [6] is MDA-MB-231. The experiment in a line: Dose required to inhibit cell growth was determined against MDA-MB-231 cell line of human non-hormone dependent breast carcinoma. In kind it is functional, cell-based. In a few lines: as §1
The test system of assay [7] is MDA-MB-231. Description: Beta tubulin alkylation activity in MDA-MB-231 cells. More on the design: concentration or dose not given beside the values. In kind it is functional, Homo sapiens. In a few lines:
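MDA-MB-231 cells (~5 × 10^6), exponentially growing, exposed to 30 μM compound for 24 h at 37 °C. Lysed in Laemmli buffer, run on 10% SDS-PAGE, immunoblotted with anti-β-tubulin (TUB 2.1, 1:500) and peroxidase anti-mouse secondary, ECL detection. Normal and alkylated band densities integrated to give % alkylated β-tubulin. Representative of three experiments.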

A further assay concerns LoVo. The experiment in a line: Dose to inhibit cell growth determined against LoVo cell line of human adenocarcinoma. In kind it is functional, cell-based. In a few lines: as §1
Assay [8] deals with K562. The experiment in a line: Dose required to inhibit cell growth was determined against K562 cell line of chronic myelogenous leukemia. In kind it is functional, cell-based. Particulars: Homo sapiens. In a few lines: as §1
The target of assay [9] is T1, Glutathione reductase, mitochondrial (Homo sapiens) (UniProt P00390).
T1 sequence (whole entry): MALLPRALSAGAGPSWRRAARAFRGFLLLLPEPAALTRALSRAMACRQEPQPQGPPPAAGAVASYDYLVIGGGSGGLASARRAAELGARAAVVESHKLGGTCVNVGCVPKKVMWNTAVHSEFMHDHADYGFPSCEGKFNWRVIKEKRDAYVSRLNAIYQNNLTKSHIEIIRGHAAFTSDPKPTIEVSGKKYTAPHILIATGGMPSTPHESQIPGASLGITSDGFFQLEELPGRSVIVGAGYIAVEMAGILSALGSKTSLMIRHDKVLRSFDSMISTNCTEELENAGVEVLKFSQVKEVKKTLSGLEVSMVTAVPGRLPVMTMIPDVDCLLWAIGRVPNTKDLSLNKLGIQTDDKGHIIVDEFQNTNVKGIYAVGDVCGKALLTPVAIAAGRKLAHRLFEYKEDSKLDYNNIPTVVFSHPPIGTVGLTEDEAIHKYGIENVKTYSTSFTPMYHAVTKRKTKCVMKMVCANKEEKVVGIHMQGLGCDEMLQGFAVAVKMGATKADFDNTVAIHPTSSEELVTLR
Description: Glutathione reductase activity was measured after incubation with a conc. of 500 uM. In kind it is functional. In a few lines:
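Purified glutathione reductase (0.016 U/mL) with 100 µM NADPH, 1 mM EDTA, 1 mg/mL BSA and 500 µM drug (from 2% ethanol solution) in 0.1 M phosphate pH 7.4, preincubated 60 min at 30 °C. GSSG was then added for 60 min at 30 °C. Activity is the […] over 3 min, as % of no-drug control, in triplicate.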

For assay [10], the system named is MDA-MB-231. The experiment in a line: DNA damages caused in MDA-MB-231 cells after 2 hr exposure to a concentration of 400 uM. In kind it is functional, Homo sapiens. In a few lines: as §3
Assay [11] in a line: Alkylating activity by using 4-(4-nitrobenzyl)-pyridine (NBP) colorimetric assay. In a few lines:
as §2

Assay [12] relates to MDA-MB-231. Description: Dose required to inhibit cell growth was determined against MDA-MB-231 cell line of human non-hormone dependent breast carcinoma; Not active represents IC50 >400 uM. In kind it is functional, cell-based. The method in brief: (§4)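 Alamar Blue growth-inhibition assay. Cells ((1–5) × 10³ per well) were preincubated for 24 h, then exposed to increasing drug concentrations for 72 h at 37 °C. Alamar Blue (20%) was added and fluorescence read at ex 485 / em 590 nm. IC50 is the dose inhibiting growth by 50%. Means of ≥3 independent determinations.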

The subject of assay [13] is CHO. Description: Dose required to inhibit cell growth was determined against CHO cell line; Not active represents IC50 >400 uM. In kind it is functional, cell-based. The settings on record: Cricetulus griseus. In a few lines: as §4
Assay [14] has as its system HT-29. The experiment in a line: Dose required to inhibit cell growth was determined against HT-29 cell line of human adenocarcinoma; Not active represents IC50 >400 uM. In kind it is functional, cell-based. The method in brief: as §4
The test system of assay [15] is K562. Description: Dose required to inhibit cell growth was determined against K562 cell line of chronic myelogenous leukemia; Not active represents IC50 >400 uM. In kind it is functional, cell-based. The settings on record: Homo sapiens. In a few lines:
as §4

Each structure is given as a SMILES string. Active and inactive are the calls of the source. The calls are words filed in the database; no cut-off is given here.

Regarding `CC(C)(C)c1ccc(NC(=O)NCCCl)cc1`, the IC50 in the assay with CHO [1] is 6.3 µM; in the assay on P388 it was 5.2 µM; in the assay with L1210, 3 µM; in the assay with HT-29 [3], 9.1 µM; in the assay on MDA-MB-231 [6] it was 6.2 µM; in the assay with LoVo, 4.1 µM. The same compound came in with an IC50 in the assay on K562 [8] of 3.5 µM. Moreover, the Activity in [2] was determined as 3.1 A570 min-1; in assay [5], 100%; in the assay on MDA-MB-231 [7], 44%; in [9] it was 100%. In addition, the DNA damage with MDA-MB-231 [4] was 2.22 10e7 exchanged dCps (ng of DNA).
With `CCCCCc1ccc(NC(=O)NCCCl)cc1`, the IC50 was determined as 13 µM in the assay with CHO [1]; 7.3 µM in the assay on P388; 5.4 µM with L1210; 12 µM with HT-29 [3]; 12 µM in the assay on MDA-MB-231 [6]; 5.2 µM with LoVo. It took 6.1 µM to reach half-maximal inhibition in the assay on K562 [8] (IC50). In addition, the Activity in assay [2] stood at 2.9 A570 min-1; in [5], 100%; with MDA-MB-231 [7], 40%; in assay [9] it was 99%. For the same compound, in the assay on MDA-MB-231 [4], the DNA damage was 1.93 10e7 exchanged dCps (ng of DNA).
As to `O=NN(CCCl)C(=O)NCCCl` [CARMUSTINE], the IC50 was 8.2 µM in the assay with CHO [1]; 5.9 µM in the assay on P388; 4.5 µM in the assay with L1210; 17 µM with HT-29 [3]; 7.4 µM in the assay on MDA-MB-231 [6]; 9 µM in the assay on K562 [8]. Besides, the DNA damage with MDA-MB-231 [10] is on record as 19.9 10e7 exchanged dCps (ng of DNA). For the same compound, the figures for the Activity in assay [5] and in [9] were 50% and 20%, respectively.
As for `O=C(O)CCCc1ccc(N(CCCl)CCCl)cc1` [CHLORAMBUCIL], the IC50 with CHO [1] was 30 µM; with P388, 7 µM; in the assay with L1210 it was 3 µM; in the assay on HT-29 [3] it was > 100 µM; with MDA-MB-231 [6] it was 80 µM; in the assay on LoVo, 9 µM. In addition, in the assay on K562 [8], the IC50 worked out at 11 µM. The DNA damage in the assay on MDA-MB-231 [10] was 12.7 10e7 exchanged dCps (ng of DNA). The compound further yielded an Activity in [11] of 39 A570 min-1.
For `O=C(NCCCl)Nc1ccc(I)cc1`, the IC50 was found to be 4.8 µM in the assay with CHO [1]; 5.4 µM in the assay with P388; 3.8 µM in the assay with L1210; 3.9 µM with HT-29 [3]; 5.7 µM in the assay on MDA-MB-231 [6]; 5.4 µM in the assay with LoVo. In addition, the IC50 in the assay on K562 [8] came to 2.1 µM. In addition, the DNA damage with MDA-MB-231 [4] is 2.66 10e7 exchanged dCps (ng of DNA). For the same compound, the Activity was found to be 100% in assay [5], 44% in the assay with MDA-MB-231 [7], 3.1 A570 min-1 in [11] and 98% in [9].
On to `CCNC(=O)Nc1ccc(C(C)C)cc1`, for which the NA result with MDA-MB-231 [12], in the assay on CHO [13] and in the assay on HT-29 [14] was “inactive” each time. Moreover, the IC50 with L1210 worked out at 35 µM; in the assay on K562 [8], 142 µM.
In the case of `CCCCCCc1ccc(NC(=O)NCCCl)cc1`, the IC50 in the assay with CHO [1] turned out to be 15 µM; in the assay on P388, 8.2 µM; with L1210 it was 5 µM; in the assay on HT-29 [3] it was 12 µM; with MDA-MB-231 [6] it was 15 µM; in the assay on LoVo, 6.1 µM. This compound also returned an IC50 in the assay on K562 [8] of 7.1 µM. The Activity in [2] was 3.1 A570 min-1; in assay [5], 100%; in the assay on MDA-MB-231 [7] it was 34%; in [9] it was 99%. Moreover, the DNA damage with MDA-MB-231 [4] is reported as 2.32 10e7 exchanged dCps (ng of DNA).
For the compound `CNC(=O)Nc1ccc(C(C)(C)C)cc1`, the NA entry with MDA-MB-231 [12], in the assay on CHO [13] and in the assay with K562 [15] was “inactive” in each case. Also, the IC50 in the assay with L1210 came out at 80 µM; in the assay with HT-29 [3], 196 µM.
